Measured values: PubChem BioAssay
Results filed as inconclusive are left out.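 How the source made its calls, unless noted: active means viability increase at or above a cutoff of the median across tested compounds plus 3 SD (cut at about 8.5% in these data, passing the limit was not always enough); inconclusive means some gains above the cutoff, reason not given; inactive means the rest.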

Tests used:
[1] = S. cerevisiae growth inhibition in permissive medium (OD615), pilot counter-assay for S. cerevisiae lifespan shortening project, permissive growth control (AID 705;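 active means growth inhibition above 25% in both replicates, a cutoff set 3 SD above the mean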); conditions: OD615, 24 h, at 10 µM, active compounds read high
Summary of the method: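 Timing: 24 h exposure, 30 °C / Material: Saccharomyces cerevisiae strain carrying genetically modified DeaD replicative-lifespan system / Signal: OD at 615 nm / Compound: 10 µM single dose, 0.25% DMSO / Medium: SC raffinose/galactose permissive medium / Evaluation: reduction in yeast growth (OD615)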

[2] = S. cerevisiae growth inhibition in restrictive medium, OD615, pilot screen, restrictive growth control, yeast lifespan reduction project (AID 706;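 active means growth inhibition above a set limit, 3 SD over mean compound inhibition, in both replicates, cut at about 43% in these data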;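 further: modified DeaD lifespan yeast strain shifted to restrictive glucose medium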); conditions: OD615, 48 h, at 10 µM, active compounds read high
Summary of the method: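 System: Engineered S. cerevisiae DeaD strain | Detection: OD615 | Buffer or medium: CSMM-D glucose medium | Doses: 10 µM compound, 0.25% DMSO | Timing: 4 h pre-growth plus 48 h compound exposure, 30 °C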

[3] = doxorubicin toxicity protection in MRP-1 cells – H69AR cells, CellTiter-Glo, duplicate, MRP-1 activator project, pilot screen (AID 807); conditions: H69AR viability with doxorubicin, CellTiter-Glo luminescence; at 10 µM; active compounds read high;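 further: compound pretreatment 18-22 h then 72 h combined with doxorubicin; 0% = doxorubicin alone and 100% = vehicle without doxorubicin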
[4] = viability of HCT116 without oncogenic beta-catenin – human colon tumor cells, pilot screen (AID 823;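 active means cell viability at or below a set limit in both duplicate runs, the limit being the all-compound median minus 4 SD, cut at about 23% in these data, passing the limit was not always enough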;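 further: 0% = wells killed by 20 µM Hyamine and 100% = untreated DMSO cell wells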); conditions: HCT116 beta-catenin knockout viability, CellTiter-Glo, 60 h; at 10 µM; active compounds read low
[5] = viability of PTEN-null HCT116 cells – cell-based, HCT116 clonal line, CellTiter-Glo, pilot screen (AID 824;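 active means viability at or below 27.92% in each of two runs, the all-compound median minus 4 SD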;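 further: 0% = 20 µM Hyamine control and 100% = vehicle cell control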); conditions: HCT116 PTEN-deleted viability, 60 h, at 10 µM, active compounds read low
[6] = RAM pathway blockade in budding yeast – dse1pr::URA3 reporter, 5-FOA selection, pilot screen (AID 869;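 active means inhibition over a set limit, the all-compound mean plus 3 SD, in both replicate runs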;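 further: 0% = DMSO wells with no growth and 100% = 10 µM 1-NA-PP1 with full growth; RAM network block rescues cells from 5-FOA so hits raise OD615 growth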); conditions: S. cerevisiae dse1pr::URA3 5-FOA growth, OD615, 2 d; at 10 µM; active compounds read high; strain carries analog-sensitive mutant Cbk1 kinase
[7] = RAM signaling pathway blockade in yeast – S. cerevisiae, Pdr1DBD-CYC8 efflux-inhibited sensitized strain, primary screen (AID 1298;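 active means RAM network inhibition above 8.4% in each of two replicates, 3 SD over the compound average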;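 further: 0% = DMSO untreated cells without growth and 100% = 10 µM 1-NA-PP1 full growth; higher means more yeast growth rescued from 5-FOA killing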); conditions: S. cerevisiae cbk1-as DSE1-URA3 strain, 5-FOA growth OD615, 2 d; at 50 µM; active compounds read high

Cn1nc(CC(=O)NC2CCCCCC2)c2ccccc2c1=O
inactive: growth inhibition [1] 3.21% | growth inhibition [2] 6.03% | viability increase [3] -2.58% | viability [4] 62.4% | viability [5] 76.4% | inhibition [6] 0.825% | RAM network inhibition [7] 1.38%

Cc1c(N=c2c(=O)c3ccccc3c2=O)c(=O)n(-c2ccccc2)n1C
inactive: growth inhibition [1] -15.7% | growth inhibition [2] -8.74% | viability increase [3] -4.43% | viability [4] 95.2% | viability [5] 95.3% | inhibition [6] 4.17% | RAM network inhibition [7] 3.66%

Cc1nc(-c2ccc(S(=O)(=O)N3CCCCCC3)cc2)cs1
inactive: growth inhibition [1] 10.7% | growth inhibition [2] 2.95% | viability increase [3] -2.37% | viability [4] 90.8% | viability [5] 89.7% | inhibition [6] 0.075% | RAM network inhibition [7] 1.28%

CCOC(=O)N1CCc2c(sc(NC(=O)c3ccc(S(=O)(=O)N4CCCC4)cc3)c2C#N)C1
inactive: growth inhibition [1] -3.65% | growth inhibition [2] -5.41% | viability increase [3] -1.2% | viability [4] 99.1% | viability [5] 85% | inhibition [6] 2.04% | RAM network inhibition [7] 5.32%

Cc1c(NC(=O)NCCN2C(=O)C3C4C=CC(C4)C3C2=O)c(=O)n(-c2ccccc2)n1C (configuration not stated)
inactive: growth inhibition [1] -9.82% | growth inhibition [2] -8.71% | viability increase [3] 0.15% | viability [4] 98.2% | viability [5] 99.8% | inhibition [6] 1.09% | RAM network inhibition [7] 4.55%

COc1ccc(OC)c(NC(=O)C2CCCN2C(=O)C2CCC(C)CC2)c1 (configuration not stated)
inactive: growth inhibition [1] -14.1% | growth inhibition [2] 6.52% | viability increase [3] -5.02% | viability [4] 88.5% | viability [5] 91.6% | inhibition [6] 0.895% | RAM network inhibition [7] -0.32%

COc1ccc(CCNC(=O)c2cnccn2)cc1
inactive: growth inhibition [1] -10.1% | growth inhibition [2] -2.55% | viability increase [3] 0.3% | viability [4] 102% | viability [5] 87.2% | inhibition [6] 3.53% | RAM network inhibition [7] 2.5%

COc1ccc(-c2nc(CSCC(=O)N3CCN(C(=O)c4ccco4)CC3)c(C)o2)cc1OC
inactive: growth inhibition [1] -1.3% | growth inhibition [2] 0.055% | viability increase [3] -1.9% | viability [4] 106% | viability [5] 103% | inhibition [6] -0.54% | RAM network inhibition [7] 5.11%

O=C(NCc1ccc2c(c1)OCO2)C1CC(=O)N(CCc2ccccc2)C1 (configuration not stated)
inactive: growth inhibition [1] 0.26% | growth inhibition [2] 0.755% | viability increase [3] -0.29% | viability [4] 96.1% | viability [5] 95.7% | inhibition [6] 2.38% | RAM network inhibition [7] 2.32%

CC1(C)C(c2ccccc2)=[N+]([O-])CN1O
inactive: growth inhibition [1] 1.85% | growth inhibition [2] 9.78% | viability increase [3] -2.5% | viability [4] 107% | viability [5] 96.3% | inhibition [6] -0.14% | RAM network inhibition [7] -0.11%

CN1CCN(Cc2nc3c(c(=O)n(C)c(=O)n3C)n2CCc2ccccc2)CC1
inactive: growth inhibition [1] -8.96% | growth inhibition [2] -4.14% | viability increase [3] -1.67% | viability [4] 92.8% | viability [5] 103% | inhibition [6] 0.895% | RAM network inhibition [7] 2.53%

O=C(CCSCCC(=O)NCc1ccco1)NCc1ccco1
inactive: growth inhibition [1] 3.59% | growth inhibition [2] 10.5% | viability increase [3] -1.12% | viability [4] 89% | viability [5] 96% | inhibition [6] 0.745% | RAM network inhibition [7] 6.5%

N#C/C(=C(/O)CN1C(=O)c2ccccc2C1=O)c1nc2ccccc2[nH]1
inactive: growth inhibition [1] -9.93% | growth inhibition [2] -4.08% | viability increase [3] 0.55% | viability [4] 100% | viability [5] 94.4% | inhibition [6] 4.51% | RAM network inhibition [7] 4.04%

COc1cccc(-c2csc(NC(=O)C3CC3)n2)c1
inactive: growth inhibition [1] 1.37% | growth inhibition [2] 13.5% | viability increase [3] 4.92% | viability [4] 96.6% | viability [5] 91.5% | inhibition [6] -0.98% | RAM network inhibition [7] 1.49%

O=C1C2CCCN2C(c2ccc(Br)cc2)N1c1ccc(F)cc1 (configuration not stated)
inactive: growth inhibition [1] -4.66% | growth inhibition [2] -3.76% | viability increase [3] -3.07% | viability [4] 94.2% | viability [5] 90% | inhibition [6] 2.89% | RAM network inhibition [7] 9.1%

Cc1cc(C)nc(NS(=O)(=O)c2ccc(NC(=O)C3CC(=O)N(c4ccccc4)C3)cc2)n1 (configuration not stated)
inactive: growth inhibition [1] -4.82% | growth inhibition [2] 7.38% | viability increase [3] 1.33% | viability [4] 104% | viability [5] 100% | inhibition [6] 1.81% | RAM network inhibition [7] 3.68%

CCOc1ccc2nc(NC(=O)Nc3cccs3)sc2c1
inactive: growth inhibition [1] -10.4% | growth inhibition [2] -19.9% | viability increase [3] -3.88% | viability [4] 40.1% | viability [5] 31.6% | inhibition [6] 1.08% | RAM network inhibition [7] 0.79%

Cn1ccnc1-c1nc2ccccc2[nH]c1=O
inactive: growth inhibition [1] -6.04% | growth inhibition [2] -15.6% | viability increase [3] -1.95% | viability [4] 101% | viability [5] 95.5% | inhibition [6] -0.695% | RAM network inhibition [7] -0.73%

Cc1nc2ccc(NC(=O)c3ccc(S(=O)(=O)N4CCOCC4)cc3)cc2s1
inactive: growth inhibition [1] -2.22% | growth inhibition [2] -2.84% | viability increase [3] 0.28% | viability [4] 95.3% | viability [5] 93.8% | inhibition [6] 3.07% | RAM network inhibition [7] 4.83%

CCCCn1c(C(C)NC(=O)COC)nc2ccccc21 (configuration not stated)
inactive: growth inhibition [1] -3.38% | growth inhibition [2] 1.68% | viability increase [3] -0.01% | viability [4] 91.4% | viability [5] 101% | inhibition [6] 1.94% | RAM network inhibition [7] 0.2%

N=c1c2c3c(sc2nc2n1CCCCC2)CCCCC3
inactive: growth inhibition [1] -5.75% | growth inhibition [2] -13.7% | viability increase [3] -5.46% | viability [4] 67.7% | viability [5] 71.7% | inhibition [6] 0.715% | RAM network inhibition [7] 5.69%

CCOC(=O)Cc1csc(NC(=O)CN2C(=O)c3ccccc3S2(=O)=O)n1
inactive: growth inhibition [1] -8.36% | growth inhibition [2] -15% | viability increase [3] -2.2% | viability [4] 96.9% | viability [5] 101% | inhibition [6] 3.63% | RAM network inhibition [7] 5.65%

O=S(=O)(NCCc1csc(-c2cccnc2)n1)c1cccs1
inactive: growth inhibition [1] 1.37% | growth inhibition [2] -2.33% | viability increase [3] -1.11% | viability [4] 104% | viability [5] 96.8% | inhibition [6] 1.42% | RAM network inhibition [7] 0.73%

COc1ccc(CCNC(=O)c2ccco2)cc1
inactive: growth inhibition [1] 13.4% | growth inhibition [2] 8.97% | viability increase [3] -2.79% | viability [4] 107% | viability [5] 91.8% | inhibition [6] 1.58% | RAM network inhibition [7] -1.03%

O=C(Cn1nc(Cc2cccnc2)c2ccccc2c1=O)NCC1COc2ccccc2O1 (configuration not stated)
inactive: growth inhibition [1] 3.08% | growth inhibition [2] -0.92% | viability increase [3] -1.71% | viability [4] 90.5% | viability [5] 95.3% | inhibition [6] 1.99% | RAM network inhibition [7] 0.96%

Cc1cccc(N2CCN(C(=O)C3CCN(c4nnc(-n5cccc5)s4)CC3)CC2C)c1 (configuration not stated)
inactive: growth inhibition [1] -6.52% | growth inhibition [2] -21.5% | viability increase [3] -1.6% | viability [4] 40.1% | viability [5] 45% | inhibition [6] 0.825% | RAM network inhibition [7] 2.84%

CC(=O)c1cccc(NC(=O)c2cc(C)no2)c1
inactive: growth inhibition [1] -4.53% | growth inhibition [2] -12.4% | viability increase [3] -1.41% | viability [4] 98.9% | viability [5] 92.5% | inhibition [6] 1.26% | RAM network inhibition [7] -1.99%

COc1ccc2c(Cl)c(C(=O)NC3CCS(=O)(=O)C3)sc2c1 (configuration not stated)
inactive: growth inhibition [1] 1.61% | growth inhibition [2] -6.69% | viability increase [3] 2.14% | viability [4] 93.3% | viability [5] 99.3% | inhibition [6] 1.92% | RAM network inhibition [7] 1.43%

C=CCn1c(C)nc2c(c1=O)c1nc3ccccc3nc1n2-c1ccc(C)cc1
inactive: growth inhibition [1] -4.19% | growth inhibition [2] -2.97% | viability increase [3] -1.62% | viability [4] 92.3% | viability [5] 82.2% | inhibition [6] 1.32% | RAM network inhibition [7] 4.86%

O=C1c2ccccc2C(Nc2ccc(Cl)cn2)N1c1ccccn1 (configuration not stated)
inactive: growth inhibition [1] -15.4% | growth inhibition [2] 0.32% | viability increase [3] -4.01% | viability [4] 75.1% | viability [5] 81.1% | inhibition [6] 2.39% | RAM network inhibition [7] 8.97%

O=C(Nc1cccc2c1CCCC2)c1ccc(Br)o1
inactive: growth inhibition [1] -11.8% | growth inhibition [2] 6.87% | viability increase [3] -1.15% | viability [4] 79.6% | viability [5] 68% | inhibition [6] 2.19% | RAM network inhibition [7] 9.1%

COc1ccc(C2CC(c3ccc(F)cc3)Nc3nc(N)nn32)cc1 (configuration not stated)
inactive: growth inhibition [1] -3.94% | growth inhibition [2] 11.2% | viability increase [3] 0.02% | viability [4] 98.1% | viability [5] 94.4% | inhibition [6] 1% | RAM network inhibition [7] 6.59%

CCCCOc1ccccc1C1C(C(=O)OC)=C(C)N(C)C(C)=C1C(=O)OC
inactive: growth inhibition [1] -4.46% | growth inhibition [2] -5.04% | viability increase [3] -3.49% | viability [4] 83.1% | viability [5] 79.8% | inhibition [6] 0.225% | RAM network inhibition [7] 8.12%

CCOc1ccc2[nH]cc(S(=O)(=O)c3ccc(F)cc3)c(=O)c2c1
inactive: growth inhibition [1] -4.64% | growth inhibition [2] -19.8% | viability increase [3] -0.98% | viability [4] 78.7% | viability [5] 87.2% | inhibition [6] 0.455% | RAM network inhibition [7] 2.36%

CS(=O)(=O)Nc1ccccc1Oc1ccccc1
inactive: growth inhibition [1] -4.92% | growth inhibition [2] 2.56% | viability increase [3] -0.66% | viability [4] 97.5% | viability [5] 92.8% | inhibition [6] -0.23% | RAM network inhibition [7] -0.46%

COc1ccc(C(=O)Nc2cc3c(cc2C#N)OCO3)cc1S(=O)(=O)N1CCN(C)CC1
inactive: growth inhibition [1] -18.3% | growth inhibition [2] -21.2% | viability increase [3] 1.53% | viability [4] 100% | viability [5] 101% | inhibition [6] 0.975% | RAM network inhibition [7] 5.27%
